Most compounds without a hit are left out; they make up all but 1.8% or so of the library.
TbMetRS inhib: Trypanosoma brucei MetRS inhibition; 360,000 compounds, 0.4% hits; AID 624268; purified T. brucei MetRS, ATP depletion, Kinase-Glo luminescence; inhibition, % at 11.9 µM;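 active = inhibition above a per-plate cutoff of the control wells' mean inhibition plus 3 SD, cut at about 5.5% in these data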
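Material: T. brucei methionyl-tRNA synthetase, purified; reagent: substrates ATP, L-methionine and bulk Escherichia coli tRNA; dosing: 11.9 µM single point; timing: 15 min plus 2 h at 25 °C; detection: luminescence of leftover ATP; evaluation: % inhibition; control set: DMSO-only wells as low control; replicates: singlicate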
pCIP destab: compounds decreasing mouse p/CIP protein stability; F442A p/CIP-EGFP cells, EGFP fluorescence, 16 h; Q05BA5; 290,000 compounds, 0.01% hits; decrease of EGFP signal, % at 10 µM;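 active = EGFP signal decrease of at least 30% at 10 µM or well 3 SD below plate mean, unless failing retest; inactive = the rest, including hits failing retest or dose response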
APOBEC3A inh: inhibitors of human APOBEC3A DNA deaminase; P31941; recombinant A3A, FAM/TAMRA ssDNA deamination fluorescence; inhibition, % at 20 µM; 330,000 compounds, 0.41% hits; AID 493011;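 active = at least 40% inhibition at 20 µM here, with at most 30% in a related deaminase screen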
PHOSPHO1 inh: inhibitors of human PHOSPHO1 phosphatase. recombinant PHOSPHO1, absorbance phosphatase assay. inhibition, % at 13.3 µM. 290,000 compounds, 1.1% hits; in the data active = inhibition above about 60%
APOBEC3G inh: APOBEC3G (human) deaminase inhibition | AID 493012 | inhibition, % at 20 µM | recombinant A3G, ssDNA deamination FAM/TAMRA fluorescence | Q9HC16 | 330,000 compounds, 0.28% hits;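 active = inhibition of at least 40% at 20 µM, with no more than 30% in the related APOBEC3A deaminase screen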
Tb MetRS conf: confirmation of Trypanosoma brucei MetRS inhibitors; shares compounds with TbMetRS inhib; 1,400 compounds, 93% hits; T. brucei MetRS enzyme, luminescence (ATP depletion); inhibition, % at 11.9 µM; in the data active = inhibition above about 7%
Jurkat cytotox: kills Jurkat cells in T. brucei MetRS counterscreen | shares compounds with TbMetRS inhib | Jurkat cells viability, ATP luminescence | inhibition, % at 8.3 µM | 1,400 compounds, 12% hits; in the data active = inhibition above about 15%
TbMetRS FP orth: orthogonal test for Trypanosoma brucei MetRS inhibitors | inhibition, % at 11.9 µM | AID 651607 | shares compounds with TbMetRS inhib | purified T. brucei MetRS, fluorescence polarization | 1,400 compounds, 44% hits; in the data active = inhibition above about 17%
Numbers stand for hits; - = inactive; . = no result shown.

SMILES	TbMetRS inhib	pCIP destab	APOBEC3A inh	PHOSPHO1 inh	APOBEC3G inh	Tb MetRS conf	Jurkat cytotox	TbMetRS FP orth
O=C(Cn1cc([N+](=O)[O-])ccc1=O)NCc1ccc(Cl)cc1Cl	9.1	-	-	-	-	26	-	-
COc1ccc(/C=C(/C#N)c2cccnc2)cc1OC	15.8	-	-	-	-	21.4	-	-
N=c1sccn1CC(=O)NCc1ccc(Cl)cc1Cl	29	-	-	-	-	51	-	-
COC(=O)CCC/C=C1/SCC(NC(=O)c2ccccc2)C1O (stereo not given)	-	-	-	-	-	.	.	.
COC(=O)c1sc(-c2ccc(Cl)cc2)cc1NC(=O)COCC(=O)O	38	-	-	-	-	37	-	25
Cc1ccccc1-n1cc(-c2ccc(Br)cc2)nc1SCC(N)=O	29	-	-	-	-	39	-	23
CCN(CC(=O)Nc1ccccc1OC)C(=O)c1cccc(-n2cccc2)c1	-	-	-	-	-	.	.	.
Cc1cccc(NS(=O)(=O)c2ccc3nc(-c4ccccc4)[nH]c3c2)c1C	27	-	-	-	-	40	-	30
CC1CCCN(CCCOc2ccc(Cl)cc2Br)C1 (stereo not given)	11	-	-	-	-	23	-	-
Nc1c(Cl)ncnc1Nc1ccc(C(=O)O)cc1	45.7	.	.	.	.	73.9	-	46.3
Clc1ccc(CNc2ncnc3[nH]ncc23)cc1Cl	7.1	.	.	.	.	28.6	-	17.0
[O-]C1=N/[N+](=C/c2ccccc2Cl)CC1	-	-	-	-	-	.	.	.
O=C(CSc1nc2ccccc2n1CCc1ccccc1)NC1CC1	-	-	-	-	-	.	.	.
CN(CC(=O)Nc1ccc(F)c(F)c1F)C(=O)c1ccc(-n2cncn2)c([N+](=O)[O-])c1	7.7	.	-	.	-	33	-	17
Cc1ccc(N(C)C(=O)c2cnn(-c3ccccc3)c2C)c(C)c1	-	-	-	-	-	.	.	.
COc1cc(C=CC(=O)OCC=Cc2ccc3c(c2)OCO3)cc(OC)c1OC	-	.	.	.	.	.	.	.
COc1cc(/C=C/C(=O)OCC(=O)c2c[nH]c3ccccc23)ccc1OC(F)F	6.3	-	-	-	-	12.6	-	36.2
CC1(c2nnnn2-c2ccc3c(c2)OCCO3)CCC(=O)N1CCOc1ccccc1 (stereo not given)	-	.	.	.	.	.	.	.
COC(=O)C1=C(N)Oc2cc(C)n(Cc3ccco3)c(=O)c2C1c1cccc(Cl)c1 (stereo not given)	52.1	-	-	-	-	-	-	-
Cc1cc(NC(=O)COC(=O)CCNS(=O)(=O)c2c(Cl)cccc2Cl)no1	-	-	-	-	-	.	.	.
O=C(Nc1cccnc1)C1CCCN(c2ncnc3c2nc2n3CCCCC2)C1 (stereo not given)	-	-	-	-	-	.	.	.
O=C(NCc1cc(Cl)cc(Cl)c1)c1csc([C@@H]2O[C@H](CO)[C@H](O)[C@H](O)[C@H]2O)n1	8.7	.	.	.	.	31	-	-
COc1ccc([C@H]2CN(c3ccc(OC)cc3)C(=O)[C@@H]2CC(=O)Nc2ccc(Br)cc2)cc1	8.6	.	.	.	.	19.0	-	-
CN(CC(=O)Nc1cccc(F)c1)C(=O)c1ccc(-n2cncn2)c([N+](=O)[O-])c1	51	.	-	.	-	84	-	51
COCC(=O)N(Cc1cc2cc(C)ccc2[nH]c1=O)c1ccc(C)c(C)c1	-	-	-	-	-	.	.	.
SMILES	TbMetRS inhib	pCIP destab	APOBEC3A inh	PHOSPHO1 inh	APOBEC3G inh	Tb MetRS conf	Jurkat cytotox	TbMetRS FP orth
Cc1nc(C)c(-c2ccnc(/N=C/NO)n2)s1	-	-	-	-	-	.	.	.
CN1CCCN(C(=O)/C=C/c2ccc(Cl)cc2Cl)CC1	8.0	-	-	-	-	17.0	-	-
CN(C)CC1CCCCC1OC(=O)/C=C/c1ccc(Cl)cc1Cl (stereo not given)	9.0	-	-	-	-	20	-	-
Cc1ccc(NC(=O)c2ccc(-n3cncn3)c([N+](=O)[O-])c2)cc1F	13	.	-	.	-	56	-	25
Cn1cnc2cc(NCc3ccc(Cl)cc3)ccc21	7.2	-	-	-	-	16	-	-
Cc1cc(Cl)ccc1OCC(=O)NCC(=O)N/N=C/c1ccco1	6.8	-	-	-	-	70.9	-	19.7
O=C(Nc1ccc(Br)cc1)c1cc([N+](=O)[O-])cc([N+](=O)[O-])c1	-	-	-	-	-	.	.	.
CCC(C)NC(=O)C1CCN(S(=O)(=O)c2cc([N+](=O)[O-])ccc2Cl)CC1 (stereo not given)	-	-	-	-	-	.	.	.
O=C(NCc1nc2ccccc2[nH]1)C1=C[C@@H](c2csc3ccccc23)C[C@@H](OCc2ccc(CO)cc2)O1	41.4	-	-	-	-	82.3	-	49.9
Cc1nn(CC2CC2)c(=O)n1-c1cccc(Cl)c1	-	-	-	-	-	.	.	.
Cc1ccc2[nH]c(=O)c(CN(CC3CCCO3)C(=S)Nc3ccccc3)cc2c1 (stereo not given)	6.1	-	-	-	-	47.7	-	27.2
O=C(C[C@H]1C(=O)N(Cc2ccccc2)C[C@@H]1Cc1ccccc1)Nc1ccc(Br)cc1	10.3	.	.	.	.	29.7	-	-
COc1ccccc1CCC(=O)Nc1cccc(S(=O)(=O)N2CCCCCC2)c1	5.7	.	-	.	-	28	-	-
O=C(O)CCCCCN1C(=O)/C(=C/c2cn(-c3ccccc3)nc2-c2cccs2)SC1=S	-	.	.	.	.	.	.	.
O=C(Cc1ccc(Cl)cc1)NNC(=S)NC(=O)c1cccs1	-	-	-	-	-	.	.	.
COc1ccc(/C=N/n2c(=O)[nH]c3c([nH]c4ccc(Br)cc43)c2=O)cc1CN1CCOCC1	6.2	-	-	-	-	13.9	-	-
CCC(=O)NN1CCc2cc3ccc(C)cc3nc21	-	-	-	-	-	.	.	.
CC(=O)NC(CC(=O)OCC(=O)c1ccc(NC(=O)CC(C)C)cc1)c1ccccc1 (stereo not given)	-	.	-	.	-	.	.	.
COc1ccc(/C=N/NC(=O)c2cc(O)c(O)c(O)c2)cc1Cn1cc([N+](=O)[O-])cn1	5.6	-	.	-	.	13.1	-	-
N#Cc1ccccc1Sc1ccccc1N	-	-	-	-	-	.	.	.
CSc1ncc(Cl)c(C(=O)Nc2cccnc2)n1	-	-	-	.	-	.	.	.
O=C(C(=O)N1CCN(C(=O)c2ccco2)CC1)c1c[nH]c2ccccc12	5.8	-	-	-	-	12.0	-	-
C=CCc1cccc(CNc2nc3ccccc3n2CCC)c1O	19	-	-	-	-	31	-	18
COc1ccc(OCC(=O)Nc2nnc(S(=O)(=O)N3CCCCCC3)s2)cc1	-	-	-	-	-	.	.	.
Cc1cc(C)n(-c2nnc(C)n2/N=C/c2cc(Br)ccc2OCc2ccccc2)n1	6.4	-	-	-	-	-	-	-
O=C(CN1CCOCC1)Nc1nc(-c2ccccc2)cs1	6.7	-	-	-	-	-	-	-
